Activity calls are given as the source filed them. No cut-off for these calls is given here.
Legend:
Plasma [1] = experiment: Anticoagulant activity in human plasma assessed as effect on APC level using CBS 42.46 as synthetic substrate at 1 x 10^-3 M; assay type: functional
How it was run: (§1)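 Compound in saline added to citrated human plasma. Protein C activated by a snake venom-derived activator; enzyme formed quantified by amidolytic activity on chromogenic substrate CBS 42.46. Calibration curve linear 3–150%; normal and pathological control plasmas verify accuracy. Compounds at 1 × 10⁻³ M.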

Platelet [2] = experiment: Antiplatelet activity against thrombin receptor-activating peptide-6-induced platelet aggregation in human blood at 6.25 x 10^-4 M measured for 6 mins by multiplate electrical impedance aggregometry; assay type: functional, cell-based
How it was run: (§2)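 Hirudin-anticoagulated (final […]) healthy-donor whole blood, used within 0.5–1 h. Compound in saline to final 6.25 × 10⁻⁴ M; saline control, acetylsalicylic acid 6.25 × 10⁻⁴ M reference. Blood mixed with saline at 37 °C for 180 s, then agonist at final TRAP-6 […], arachidonic acid 0.5 mM or ADP […]. Impedance recorded 6 min; AUC from mean of two curves, accepted if within 20%.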

Platelet [3] = experiment: Antiplatelet activity against arachidonic acid-induced platelet aggregation in human blood at 6.25 x 10^-4 M measured for 6 mins by multiplate electrical impedance aggregometry; assay type: functional, cell-based; how it was run: as §2
Platelet [4] = experiment: Antiplatelet activity against adenosine diphosphate-induced platelet aggregation in human blood at 6.25 x 10^-4 M measured for 6 mins by multiplate electrical impedance aggregometry; assay type: functional, cell-based; how it was run: as §2
MCF7 = experiment: Cytotoxicity against human ER-positive MCF7 cells at 1.5 x 10^-4 after 48 hrs; assay type: cell-based; conditions: mcf7, 48 h
NCI-H460 = experiment: Cytotoxicity against human NCI-H460 cells at 1.5 x 10^-4 after 48 hrs; assay type: cell-based; conditions: nci-h460, 48 h
[5] = Cytotoxicity against human A375-C5 cells at 1.5 x 10^-4 after 48 hrs; assay type: cell-based; conditions: a375-c5, 48 h
Plasma [6] = experiment: Anticoagulant activity in human plasma assessed as effect on APC level using CBS 42.46 as synthetic substrate; assay type: functional, cell-free; how it was run: as §1
Plasma [7] = experiment: Anticoagulant activity in human plasma assessed as effect on prothrombin level by PT clotting time with factor II deficient plasma
Plasma [8] = experiment: Anticoagulant activity in human plasma assessed as effect on prothrombin level by PT clotting time with factor II deficient plasma at 1 x 10^-3 M
[9] = target: Antithrombin-III (Bos taurus) (UniProt P41361); experiment: Inhibition of bovine antithrombin-3 at 1 x 10^-3 M
Antithrombin-III (Bos taurus), sequence (P41361 whole entry): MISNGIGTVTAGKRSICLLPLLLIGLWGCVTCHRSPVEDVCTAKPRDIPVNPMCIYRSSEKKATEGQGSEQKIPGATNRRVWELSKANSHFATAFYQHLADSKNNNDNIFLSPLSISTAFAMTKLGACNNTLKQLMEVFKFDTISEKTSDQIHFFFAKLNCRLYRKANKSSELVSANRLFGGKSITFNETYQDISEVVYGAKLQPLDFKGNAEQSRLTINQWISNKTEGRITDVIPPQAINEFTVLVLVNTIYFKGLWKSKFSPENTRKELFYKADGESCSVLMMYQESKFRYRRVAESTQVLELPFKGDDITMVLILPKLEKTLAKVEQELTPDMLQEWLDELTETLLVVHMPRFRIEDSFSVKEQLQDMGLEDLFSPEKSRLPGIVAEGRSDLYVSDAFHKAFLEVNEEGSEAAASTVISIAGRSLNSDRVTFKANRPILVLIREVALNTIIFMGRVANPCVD

Plasma [10] = experiment: Anticoagulant activity in human plasma assessed as concentration required to double thrombin time at 5 x 10^-3 M; assay type: functional, cell-free
How it was run: (§3)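 Pooled citrated human plasma; compounds in water (10% DMSO for some), final 5 × 10⁻³ to 0.05 × 10⁻³ M; heparin 0.1–10 UI/mL as reference. APTT, PT and TT measured on a coagulometer with commercial kits, clotting time in s. Duplicates repeated on three days (n = 6). Concentration doubling clotting time obtained by linear regression of each concentration-response curve.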

Plasma [11] = experiment: Anticoagulant activity in human plasma assessed as concentration required to double prothrombin time at 5 x 10^-3 M; assay type: functional, cell-free; how it was run: as §3
Plasma [12] = experiment: Anticoagulant activity in human plasma assessed as concentration required to double activated partial thromboplastin time; assay type: functional; how it was run: as §3
[13] = target: Coagulation factor X (Homo sapiens) (UniProt P00742); experiment: Inhibition of human factor 10a using CH3SO2-D-Leu-Gly-Arg-pNA, AcOH as substrate at 1 x 10^-3 M by chromogenic substrate hydrolysis assay
Coagulation factor X (Homo sapiens), sequence (P00742 41-179 limits assumed): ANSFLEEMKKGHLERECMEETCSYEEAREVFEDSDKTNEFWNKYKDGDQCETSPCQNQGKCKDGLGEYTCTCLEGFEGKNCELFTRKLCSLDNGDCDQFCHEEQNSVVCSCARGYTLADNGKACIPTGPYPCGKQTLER
Coagulation factor X (Homo sapiens), sequence (P00742 235-488 limits assumed): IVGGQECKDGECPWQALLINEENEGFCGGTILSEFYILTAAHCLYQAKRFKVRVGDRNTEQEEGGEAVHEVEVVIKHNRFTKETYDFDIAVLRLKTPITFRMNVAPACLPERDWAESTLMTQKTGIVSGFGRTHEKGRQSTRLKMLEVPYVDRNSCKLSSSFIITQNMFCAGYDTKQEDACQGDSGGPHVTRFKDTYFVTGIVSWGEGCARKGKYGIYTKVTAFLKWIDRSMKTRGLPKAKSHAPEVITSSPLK
How it was run: (§4)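 Chromogenic hydrolysis in 50 mM Tris/HCl pH 8.3, 227 mM NaCl, 0.1% BSA, with and without bovine antithrombin III (1 U/mL final). Human factor Xa 0.5 U/mL with CBS 31.39 […], or human thrombin 0.06 U/mL with Chromozym TH […]. Absorbance at 405 nm, enzyme-free blank subtracted; initial slope vs water control gives % inhibition. Compounds at 1 × 10⁻³ M; n = 6.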

[14] = target: Prothrombin (Homo sapiens) (UniProt P00734); experiment: Inhibition of human thrombin using Tosyl-Gly-Pro-Arg-p-nitroaniline as substrate at 1 x 10^-3 M by chromogenic substrate hydrolysis assay; how it was run: as §4
Plasma [15] = experiment: Anticoagulant activity in human plasma assessed as concentration required to double prothrombin time; assay type: functional; how it was run: as §3

| Structure (SMILES) | Activity (Plasma [1]) [%] | AUC (Platelet [2]) [AU.min] | AUC (Platelet [3]) [AU.min] | AUC (Platelet [4]) [AU.min] | Activity (MCF7) | Activity (NCI-H460) | Activity [5] | Activity (Plasma [6]) | Activity (Plasma [7]) | Activity (Plasma [8]) [%] | inhibition [9] | Activity (Plasma [10]) | Activity (Plasma [11]) | 2aPTT (Plasma [12]) [mM] | Activity (Plasma [12]) | inhibition [13] | inhibition [14] | 2PT (Plasma [15]) [mM] | Activity (Plasma [15]) |
| --- | --- | --- | --- | --- | --- | --- | --- | --- | --- | --- | --- | --- | --- | --- | --- | --- | --- | --- | --- |
| C[C@@H]1O[C@@H](OC[C@H]2O[C@@H](Oc3c(-c4ccc(OCCOS(=O)(=O)[O-])c(OCCOS(=O)(=O)[O-])c4)oc4cc(OCCOS(=O)(=O)[O-])cc(O)c4c3=O)[C@H](OS(=O)(=O)[O-])[C@@H](OS(=O)(=O)[O-])[C@@H]2OS(=O)(=O)[O-])[C@H](OS(=O)(=O)[O-])[C@H](OS(=O)(=O)[O-])[C@H]1OS(=O)(=O)[O-].[Na+].[Na+].[Na+].[Na+].[Na+].[Na+].[Na+].[Na+].[Na+] | 38.5 | 840 | 330 | 330 | Non-toxic | Non-toxic | Non-toxic | Dose-dependent effect | Dose-dependent effect | 10.9 |  |  |  |  |  |  |  |  |  |
| O=C(O)c1cc(OS(=O)(=O)[O-])c(OS(=O)(=O)[O-])c(OS(=O)(=O)[O-])c1.[Na+].[Na+].[Na+] | 101 |  |  |  | Non-toxic | Non-toxic | Non-toxic |  |  | 61.5 | inactive | inactive | inactive | 1.96 | Dose-dependent effect | inactive | inactive |  |  |
| Cc1cc(=O)oc2cc(O[C@@H]3O[C@H](COS(=O)(=O)[O-])[C@@H](OS(=O)(=O)[O-])[C@H](OS(=O)(=O)[O-])[C@H]3OS(=O)(=O)[O-])ccc12.[Na+].[Na+].[Na+].[Na+] | 97 |  |  |  | Non-toxic | Non-toxic | Non-toxic |  |  | 64.5 | inactive | inactive |  | 1.18 | Dose-dependent effect | inactive | inactive | > 5 | Dose-dependent effect |
| CC(=O)Oc1ccccc1C(=O)O |  |  | 230 |  |  |  |  |  |  |  |  |  |  |  |  |  |  |  |  |
| O=c1oc2c(OS(=O)(=O)O)c(OS(=O)(=O)O)cc3c(=O)oc4c(OS(=O)(=O)O)c(OS(=O)(=O)O)cc1c4c23 |  |  |  |  |  |  |  |  |  |  |  | inactive | inactive |  |  |  |  |  |  |
